This note sets out measurements from paper PMC3174326 (Journal of medicinal chemistry, 2011).

The target in one experiment is JNK1 (Homo sapiens, UniProt P45983). Type of experiment: biochemical. Conditions: for IC50: read-out: Kinase Inhibition IC50, JNK1 phosphorylation of ATF2, TR-FRET. On the technique in general: TR-FRET usually uses a lanthanide donor and a delayed reading to cut background.
The test system of another experiment is NONcNZO10/LtJ mice. As to the kind of experiment: Glucose tolerance test in type 2 diabetes mouse model. The format is in vivo. The settings on record: 25 mg/kg i.p. daily, 26-week-old NONcNZO10/LtJ mice, 2 g/kg D-glucose i.p. The gist of the method: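 Male 26-week-old NONcNZO10/LtJ mice, glucose intolerant, received test compound daily by i.p. injection alongside vehicle-treated controls. After a 16 h fast, mice were given D-glucose i.p. Blood was sampled at set time points and glucose read with a hand-held meter. Treated and vehicle groups were compared by two-way ANOVA using all measurements.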

The next experiment addresses GST-JNK1 (UniProt P45983 1-427). As to the kind of experiment: DELFIA.

Where a SMILES comes first, the peptide text is derived from it. The star is where a group is joined. X1 = O=C(NCCCN*)c1ccc(-c2n[nH]c3ccccc23)cc1

Chain of JNK1 (P45983 whole entry): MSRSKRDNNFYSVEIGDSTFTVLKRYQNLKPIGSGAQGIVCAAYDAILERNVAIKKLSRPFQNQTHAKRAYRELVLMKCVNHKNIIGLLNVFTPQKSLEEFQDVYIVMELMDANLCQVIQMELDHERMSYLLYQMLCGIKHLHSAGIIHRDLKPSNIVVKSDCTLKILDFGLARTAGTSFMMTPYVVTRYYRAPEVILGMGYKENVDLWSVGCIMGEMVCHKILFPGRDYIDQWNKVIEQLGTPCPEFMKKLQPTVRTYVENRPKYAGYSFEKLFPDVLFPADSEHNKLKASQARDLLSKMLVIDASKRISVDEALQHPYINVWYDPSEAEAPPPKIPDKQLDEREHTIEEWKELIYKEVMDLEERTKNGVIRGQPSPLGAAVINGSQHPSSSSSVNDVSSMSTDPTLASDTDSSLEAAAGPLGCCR
Chain of GST-JNK1 (P45983 whole entry): as above

The IC50 is the concentration at which inhibition is half-maximal. On to `CC(C)CC(NC(=O)C(CC(N)=O)NC(=O)C(CC(C)C)NC(=O)C(NC(=O)C(NC(=O)C1CCCN1C(=O)C(N)CCCNC(=N)N)C(C)O)C(C)O)C(=O)NCC(=O)NCC(=O)NCCCNC(=O)c1ccc(-c2n[nH]c3ccccc23)cc1` (centres unmarked) [compound 9] (H-RPTTLNLGG-X1; configuration not given here), for which the “improvement of kinase inhibition properties compared with 20” value at JNK1 (9 versus 20, Figure 1e) is “over 100 fold”. Moreover, on JNK1, the IC50 came to 0.0007 µM.

With “Ac-tdqsrpvqpflnlttprrprpprrrqrrkkrg-OH (Ac-TDQSRPVQPFLNLTTPRRPRPPRRRQRRKKRG-OH; also: lowercase letters in name, meaning not given here) [compound 11]”, in the experiment with JNK1, the IC50 is over 50 µM. Also, the “glucose tolerance / restoring normoglycemia” value with NONcNZO10/LtJ mice is “observed shortcoming”.

B1: 10 (Ac-RPTTLNL-OH) (peptide)
peptide: Ac-RPTTLNL-OH
Take B1: in the experiment with GST-JNK1, inhibition was half-maximal at 4.5 µM (IC50).
